Source: the RNAGym collection of RNA variant scans (doi:10.1126/science.aae0568)
This sample holds only a part of the variants without activity.

B1: tRNA (parent)
chain: GUUCCGUUGGCGUAAUGGUAACGCGUCUCCCUCCUAAGGAGAAGACUGCGGGUUCGAGUCCCGUACGGAACG

Variants of: B1
Experiment: yeast fitness relative to wild type (ratio to wild type); higher = fitter; tRNA-Arg(CCU), competitive growth, 37 C, YPD
Method in brief: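 Changes in genotype frequencies gave Darwinian fitness relative to wild type. Frequencies were read by 100-nucleotide paired-end sequencing of gene amplicons before and after pooled Saccharomyces cerevisiae strains, carrying tRNA-Arg(CCU) gene variants at the native locus, were competed in YPD at 37°C for 24 hours in six replicates. A genotype was kept only with ≥ 100 starting reads, and estimates < 0.5 were set to 0.5.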

C4G C30G A69C A70G and C4G C30G G38A A42U cannot be ordered by yeast fitness: no more than 0.5 for the first, no more than 0.5 for the second.

C4G C30G G50U and C4G C31A A42C cannot be ordered by yeast fitness: no more than 0.5 for the first, no more than 0.5 for the second.

C4G C31A C33G G51C C60G and C4G C31A C33G G51C G52A C60G cannot be ordered by yeast fitness: no more than 0.5 for the first, no more than 0.5 for the second.

C4G C31A C61U and C4G C31G G38U cannot be ordered by yeast fitness: no more than 0.5 for the first, no more than 0.5 for the second.

Going from C4G C31U to C4G C31U G48C, the yeast fitness falls from 1.12 to 0.647.

Compared with C4G C33A, C4G C33U C55A is lower in yeast fitness: 0.653 for the first, no more than 0.5 for the second.

C4G C34G U59A and C4G C34U C49A U54C A69U cannot be ordered by yeast fitness: no more than 0.5 for the first, no more than 0.5 for the second.

Going from C4G C34U U35G A57G to C4G C46A, the yeast fitness rises from no more than 0.5 to 0.915.

Compared with C4G C46U, C4G C49U C62U is lower in yeast fitness: 0.861 for the first, 0.653 for the second.

Going from C4G C49U U59C to C4G C60G, the yeast fitness rises from 0.576 to 0.615.

C4G C60U C61G and C4G C61A C62U A65U A69C cannot be ordered by yeast fitness: no more than 0.5 for the first, no more than 0.5 for the second.

Compared with C4G C61A G67A, C4G G6A C11U C61U is lower in yeast fitness: 0.553 for the first, no more than 0.5 for the second.

Compared with C4G G6C A43U G48A C66G, C4G G6C G25A C29A C31A C33G G41C is lower in yeast fitness: 0.512 for the first, no more than 0.5 for the second.

First: C4G G6C U8G G17A U32C
Second: C4G G9A
The yeast fitness of the first is lower: no more than 0.5 for the first, 0.916 for the second.

C4G G9A C22U C46G G56C and C4G G9A C27U C46G G48A C62G G68C cannot be ordered by yeast fitness: no more than 0.5 for the first, no more than 0.5 for the second.

C4G G9A G39A G63A and C4G G9C C34A A36G A40C cannot be ordered by yeast fitness: no more than 0.5 for the first, no more than 0.5 for the second.

C4G G9C G41A and C4G G10A C30G A43G A57U cannot be ordered by yeast fitness: no more than 0.5 for the first, no more than 0.5 for the second.

C4G G10C C27G A37G G39A and C4G G10C C31U U53A cannot be ordered by yeast fitness: no more than 0.5 for the first, no more than 0.5 for the second.

C4G G10C C34U C46G and C4G G12A C24U A70C cannot be ordered by yeast fitness: no more than 0.5 for the first, no more than 0.5 for the second.

Compared with C4G G12A G38C C66U, C4G G12C is higher in yeast fitness: no more than 0.5 for the first, 0.676 for the second.

Compared with C4G G12C C46U, C4G G12C U35A C49G C66U is higher in yeast fitness: no more than 0.5 for the first, 0.658 for the second.

C4G G12U A14C C49G A57U C61G and C4G G12U A14C C49U cannot be ordered by yeast fitness: no more than 0.5 for the first, no more than 0.5 for the second.

C4G G12U A14C C49U C66U and C4G G17A A40G cannot be ordered by yeast fitness: no more than 0.5 for the first, no more than 0.5 for the second.

First: C4G G17A A45C
Second: C4G G17A C22A G38A
The yeast fitness of the first is lower: no more than 0.5 for the first, 0.638 for the second.

C4G G17A C22A G38A C49U U53C and C4G G17A C29U C62U cannot be ordered by yeast fitness: no more than 0.5 for the first, no more than 0.5 for the second.

First: C4G G17A C34A A43G
Second: C4G G17A C55U A70G
The yeast fitness of the first is higher: 0.633 for the first, no more than 0.5 for the second.

C4G G17A G41C G58A and C4G G17A G56C C60G C66U cannot be ordered by yeast fitness: no more than 0.5 for the first, no more than 0.5 for the second.

C4G G17A G58C C60U A69U and C4G G17A G63A C66U cannot be ordered by yeast fitness: no more than 0.5 for the first, no more than 0.5 for the second.

First: C4G G17C A20U A37C
Second: C4G G17C C22A C27G C33U C49G
The yeast fitness of the first is higher: 0.717 for the first, no more than 0.5 for the second.

Going from C4G G18A A21G G25A G51C to C4G G18A C66U, the yeast fitness rises from no more than 0.5 to 0.524.

C4G G18C C24G C29G and C4G G18C G68A cannot be ordered by yeast fitness: no more than 0.5 for the first, no more than 0.5 for the second.

Compared with C4G G23C, C4G G23C C55U A70U is lower in yeast fitness: 0.587 for the first, no more than 0.5 for the second.

C4G G23C C61G and C4G G25A C66A cannot be ordered by yeast fitness: no more than 0.5 for the first, no more than 0.5 for the second.

C4G G25A G51A and C4G G25A U28C A36C C60U U64A C66U cannot be ordered by yeast fitness: no more than 0.5 for the first, no more than 0.5 for the second.

First: C4G G25C
Second: C4G G25C C46U G50A
The yeast fitness of the first is higher: 0.982 for the first, 0.636 for the second.

Going from C4G G38A to C4G G38A G67A, the yeast fitness falls from 0.692 to no more than 0.5.

Going from C4G G38C to C4G G39C A45G A57C A65U C66U, the yeast fitness rises from 0.763 to 0.796.

Going from C4G G41A to C4G G41A A43C, the yeast fitness falls from 0.768 to no more than 0.5.

Going from C4G G41U C61A C66U to C4G G48A, the yeast fitness rises from no more than 0.5 to 0.876.

Compared with C4G G50C, C4G G51C U64A is lower in yeast fitness: 0.679 for the first, no more than 0.5 for the second.

Compared with C4G G51U, C4G G52C is higher in yeast fitness: 0.654 for the first, 0.655 for the second.

First: C4G G56A
Second: C4G G56A C66G
The yeast fitness of the first is higher: 0.927 for the first, no more than 0.5 for the second.

First: C4G G58C C66U
Second: C4G G68C
The yeast fitness of the first is lower: 0.73 for the first, 0.971 for the second.

Going from C4G G68U to C4G U7A C22U, the yeast fitness falls from 0.865 to no more than 0.5.

C4G U7A U19C A20C C55A G68C and C4G U7C C22U C27A U59G cannot be ordered by yeast fitness: no more than 0.5 for the first, no more than 0.5 for the second.

C4G U7C C27A A70U and C4G U7C C27A C66A A70U cannot be ordered by yeast fitness: no more than 0.5 for the first, no more than 0.5 for the second.

Going from C4G U7C C33G G52A to C4G U7G A20G A65U, the yeast fitness falls from 0.652 to no more than 0.5.

C4G U7G A36C and C4G U7G C29A A65C cannot be ordered by yeast fitness: no more than 0.5 for the first, no more than 0.5 for the second.

Going from C4G U7G C31U to C4G U7G C55G, the yeast fitness falls from 0.56 to no more than 0.5.

C4G U7G G9A A20G C22A G41A and C4G U7G G12C A20U A70U cannot be ordered by yeast fitness: no more than 0.5 for the first, no more than 0.5 for the second.

First: C4G U8C
Second: C4G U8C A37U A42C C66G
The yeast fitness of the first is higher: 0.89 for the first, no more than 0.5 for the second.

C4G U8C C22G A42C and C4G U8C C31G C33G G58C C60U A70C cannot be ordered by yeast fitness: no more than 0.5 for the first, no more than 0.5 for the second.

Going from C4G U8C G48C to C4G U8C U16A A21C C24G A37U C55U C62U A69U, the yeast fitness falls from 0.568 to no more than 0.5.

Going from C4G U8C U59G to C4G U8G C24A C31G G50A, the yeast fitness rises from no more than 0.5 to 0.594.

Compared with C4G U8G C27G, C4G U8G U35C U53G is lower in yeast fitness: 0.567 for the first, no more than 0.5 for the second.

Compared with C4G U13A, C4G U13A G18A G52A C55G is lower in yeast fitness: 0.874 for the first, no more than 0.5 for the second.

C4G U13A U54A and C4G U13G U16A cannot be ordered by yeast fitness: no more than 0.5 for the first, no more than 0.5 for the second.

Going from C4G U13G U16C to C4G U16A A21C C24G A37U C55U, the yeast fitness falls from 0.566 to no more than 0.5.

Going from C4G U16A G63A to C4G U16C A36U, the yeast fitness falls from 0.534 to no more than 0.5.

C4G U16C C29G A36U A70G and C4G U16C C31U A42G cannot be ordered by yeast fitness: no more than 0.5 for the first, no more than 0.5 for the second.

First: C4G U16C G41C C62U
Second: C4G U19C C24U
The yeast fitness of the first is lower: no more than 0.5 for the first, 0.619 for the second.

C4G U19C C29A C33G A45C and C4G U19G A43U cannot be ordered by yeast fitness: no more than 0.5 for the first, no more than 0.5 for the second.

Going from C4G U26A A57G to C4G U26A C27U A43G C55U C62U, the yeast fitness rises from no more than 0.5 to 0.589.

Compared with C4G U26A C27U A43G C55U C66U, C4G U26A U32C is higher in yeast fitness: no more than 0.5 for the first, 0.565 for the second.

Going from C4G U26A U47G U54C to C4G U28G, the yeast fitness rises from no more than 0.5 to 0.696.

First: C4G U32C A70U
Second: C4G U35G A42C C66U
The yeast fitness of the first is higher: 0.742 for the first, no more than 0.5 for the second.

Compared with C4G U59C, C4U is higher in yeast fitness: 0.771 for the first, 0.989 for the second.

First: C4U A14C C22U C34U
Second: C4U A14G
The yeast fitness of the first is lower: no more than 0.5 for the first, 0.856 for the second.

Compared with C4U A14G A21G C49U, C4U A14G A36C C46G C61G is lower in yeast fitness: 0.677 for the first, 0.544 for the second.

C4U A14G A36C C46G C62U and C4U A14G C34G cannot be ordered by yeast fitness: no more than 0.5 for the first, no more than 0.5 for the second.

Going from C4U A14U C46U to C4U A14U G50C G51C G56A, the yeast fitness falls from 0.577 to no more than 0.5.

C4U A15C A65U A69U and C4U A15C C30G C49U A69C A70G cannot be ordered by yeast fitness: no more than 0.5 for the first, no more than 0.5 for the second.

C4U A15C C30G G56A A69C A70G and C4U A15C C34A G63C cannot be ordered by yeast fitness: no more than 0.5 for the first, no more than 0.5 for the second.

C4U A15G C22U G44C and C4U A15G C33A U59C C60U cannot be ordered by yeast fitness: no more than 0.5 for the first, no more than 0.5 for the second.

Going from C4U A15U C30A A40G C66U to C4U A15U C30A A40G C66U A70G, the yeast fitness falls from 0.6 to no more than 0.5.

C4U A15U U16A G23C A57U A69U and C4U A15U U28C A57G C61G cannot be ordered by yeast fitness: no more than 0.5 for the first, no more than 0.5 for the second.

Going from C4U A20C C22U U47G G67A A69U to C4U A20C C55A, the yeast fitness rises from no more than 0.5 to 0.721.

C4U A20G A45U C49U C61U C62G A69C and C4U A20G C29G U32A C62A cannot be ordered by yeast fitness: no more than 0.5 for the first, no more than 0.5 for the second.

Compared with C4U A20G C55U A65G, C4U A20G C61A is higher in yeast fitness: no more than 0.5 for the first, 0.512 for the second.

Compared with C4U A20U A40U G52A A69U, C4U A20U C22G is higher in yeast fitness: no more than 0.5 for the first, 0.54 for the second.

Compared with C4U A20U U53C C61U, C4U A21C C31A G56C is lower in yeast fitness: 0.627 for the first, no more than 0.5 for the second.

Compared with C4U A21G A70U, C4U A21G C31G C34G is lower in yeast fitness: 0.78 for the first, 0.596 for the second.

Going from C4U A21G C46A to C4U A21G C46A C62U, the yeast fitness falls from 0.899 to 0.691.

In the case of C4U A21G C46A G68U, the yeast fitness is reported as 0.574.
